This is an account of results in ChEMBL document CHEMBL3045866, “A novel family of insect-selective peptide neurotoxins targeting insect large-conductance calcium-activated K+ channels isolated from the venom of the theraphosid spider Eucratoscelus constrictus” (Mol Pharmacol, 2011).

Activity calls are given as the source filed them. The rule behind the calls is not given here.

The subject of data set [1] is Mus musculus. Nature of the data set: Neurotoxicity against Mus musculus C57BL/6 (mouse) assessed as cyanosis at 500 pmol, icv measured after 4 hr. It counts as toxicity, organism-based. To be noted: in vivo, icv_or_intrathecal.
The test system of data set [2] is Gryllus bimaculatus. Nature of the data set: Neurotoxicity against third-instar nymph stage of Gryllus bimaculatus (cricket) assessed as paralysis at 1.1 nmol/g measured within 5 min. The format is functional, organism-based.
In data set [3] the test system is Mus musculus. Nature of the data set: Neurotoxicity against Mus musculus C57BL/6 (mouse) assessed as tail erection at 500 pmol, icv. The format is toxicity, organism-based. To be noted: in vivo, icv_or_intrathecal. A digest of the protocol: (§1)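 Female C57BL/6 mice (~20 g) lightly anesthetized with diethylether. 5 µl of sample in BSA solution injected into the left cerebral ventricle. Posture, behavior and neurotoxic signs observed; n = 2.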

For data set [4], the target named is Voltage-gated sodium channel Nav1 alpha subunit (Periplaneta americana) (UniProt D0E0C1). As to the kind of experiment: Inhibition of Nav channel in Periplaneta americana (American cockroach) DUM neurons assessed as effect on voltage-dependent activation at 330 nM measured at holding potential -90 mV depolarised to +70 mV with 10 mV increments for 10 min by whole cell patch clamp assay. In short, it runs like this: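 Whole-cell voltage clamp of TTX-sensitive Na+ current in DUM neurons isolated from adult cockroaches and kept no longer than 24 h at 30°C. Bath (mM): NaCl 80, CsCl 5, CaCl2 1.8, TEA-Cl 50, 4-AP 5, HEPES 10, NiCl2 0.1, CdCl2 1, pH 7.4. Vh -90 mV; test pulse to -10 mV, or steps to +70 mV in 10-mV increments at 0.1 Hz. P-P/4 leak subtraction; 20–23°C.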

Data set [5] can be described thus: Reversible inhibition of Potassium channel Kv in Periplaneta americana (American cockroach) DUM neurons at 330 nM measured at holding potential -90 mV depolarized to +30 mV after 10 min by whole cell patch clamp assay relative to control.
The test system of data set [6] is Mus musculus. As to the kind of experiment: Neurotoxicity against Mus musculus C57BL/6 (mouse) assessed as tonic paralysis at 500 pmol, icv measured after 4 hr. The format is toxicity, organism-based. To be noted: in vivo, icv_or_intrathecal.
Data set [7] is described as follows: Inhibition of delayed rectifier potassium channel IK(DR) in Periplaneta americana (American cockroach) DUM neurons at 330 nM measured at holding potential -90 mV depolarized to +30 mV after 10 min by whole cell voltage clamp assay in presence of CdCl2 and ChTx relative to control.
For data set [8], the target named is Voltage-dependent calcium channel alpha-1 subunit (Blattella germanica) (UniProt O18323). Nature of the data set: Inhibition of voltage-gated calcium channel Cav-mediated late-sustained current in Periplaneta americana (American cockroach) DUM neurons assessed as effect on voltage-dependent activation at 25 nM measured at holding potential -80 mV in 10 mV increments depolarized to +40 mV after 10 min by whole cell patch clamp assay in presence of CdCl2.

Data set [9] can be described thus: Inhibition of transient A type potassium channel IK(A) in Periplaneta americana (American cockroach) DUM neurons at 330 nM measured at holding potential -90 mV depolarized to +30 mV after 10 min by whole cell patch clamp assay in presence of CdCl2 and ChTx.
In data set [10] the test system is Mus musculus. As to the kind of experiment: Neurotoxicity against Mus musculus C57BL/6 (mouse) assessed as respiratory paralysis at 500 pmol, icv. The format is toxicity, organism-based. Particulars: in vivo, icv_or_intrathecal. A digest of the protocol: as §1
The target of data set [11] is Voltage-dependent calcium channel alpha-1 subunit (Blattella germanica) (UniProt O18323). As to the kind of experiment: Inhibition of voltage-gated calcium channel Cav-mediated fast-transient current in Periplaneta americana (American cockroach) DUM neurons assessed as effect on voltage-dependent activation at 25 nM measured at holding potential -80 mV in 10 mV increments depolarized to +40 mV after 10 min by whole cell patch clamp assay in presence of CdCl2. A digest of the protocol:
(§2)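 BK(Ca) current in DUM neurons with 5 mM 4-AP in the bath. Toxin perfused for 10 min or to equilibrium; then 1 mM CdCl2 plus 30 nM ChTx added, and the residual current subtracted. 100-ms steps from Vh -80 mV to +30 mV, or to +40 mV in 10-mV increments for I–V. Peak (fast-transient) and 100-ms (late) amplitudes measured. IC50 from logistic fit; n = 3–6.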

For data set [12], the system named is Mus musculus. Nature of the data set: Neurotoxicity against Mus musculus C57BL/6 (mouse) assessed as ataxia at 500 pmol, icv. The format is toxicity, organism-based. Particulars: in vivo, icv_or_intrathecal. In short, it runs like this:
as §1

The subject of data set [13] is Mus musculus. As to the kind of experiment: Neurotoxicity against Mus musculus C57BL/6 (mouse) assessed as extension of leg at 500 pmol, icv. The format is toxicity, organism-based. To be noted: in vivo, icv_or_intrathecal. A digest of the protocol: as §1
The subject of data set [14] is Mus musculus. Nature of the data set: Neurotoxicity against Mus musculus C57BL/6 (mouse) assessed as tonic paralysis at 500 pmol, icv. The format is toxicity, organism-based. To be noted: in vivo, icv_or_intrathecal. In short, it runs like this: as §1
Data set [15] is described as follows: Inhibition of transient A type potassium channel IK(A) in Periplaneta americana (American cockroach) DUM neurons assessed as effect on voltage-dependent activation at 330 nM measured at holding potential -90 mV depolarized to +40 mV with 100 ms increments after 10 min by whole cell patch clamp ….
In data set [16] the test system is Gryllus bimaculatus. Nature of the data set: Neurotoxicity against third-instar nymph stage of Gryllus bimaculatus (cricket) assessed as mortality at 1.1 nmol/g measured at 15 min. The format is functional, organism-based.
In data set [17] the target is Voltage-dependent calcium channel alpha-1 subunit (Blattella germanica) (UniProt O18323). Nature of the data set: Inhibition of voltage-gated calcium channel Cav-mediated fast-transient current in Periplaneta americana (American cockroach) DUM neurons assessed as measured at holding potential -80 mV depolarized to +40 mV after 10 min by whole cell patch clamp assay in presence of CdCl2. In short, it runs like this: as §2

Data set [18] concerns Mus musculus. As to the kind of experiment: Neurotoxicity against Mus musculus C57BL/6 (mouse) assessed as cyanosis at 500 pmol, icv. To be noted: in vivo, icv_or_intrathecal. It counts as toxicity, organism-based. In short, it runs like this: as §1
The nature of data set [19]: Inhibition of delayed rectifier potassium channel IK(DR) in Periplaneta americana (American cockroach) DUM neurons assessed as effect on voltage-dependent activation at 330 nM measured at holding potential -90 mV depolarized to +40 mV with 100 ms increments after 10 min by whole cell voltage clamp ….
Data set [20] has as its system Mus musculus. As to the kind of experiment: Neurotoxicity against Mus musculus C57BL/6 (mouse) assessed as extension of toes at 500 pmol, icv. It counts as toxicity, organism-based. To be noted: in vivo, icv_or_intrathecal. In short, it runs like this:
as §1

Data set [21] has as its target Voltage-dependent calcium channel alpha-1 subunit (Blattella germanica) (UniProt O18323). As to the kind of experiment: Inhibition of mid-low voltage activated Cav channel in Periplaneta americana (American cockroach) DUM neurons assessed as effect on voltage-dependent activation at 330 nM measured at holding potential -90 mV depolarized to +70 mV with 10 mV increments after 10 min by whole cell patch clamp assay. In short, it runs like this:
(§3)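 Ba2+ currents through M-LVA and HVA Cav channels recorded by whole-cell clamp in cockroach DUM neurons at 20–23°C. Toxin applied for 10 min via a perfusion needle. Peak IBa measured relative to control. For activation, steps from Vh -90 mV to +70 mV in 10-mV increments at 0.1 Hz. P-P/4 leak subtraction; n = 3.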

The target is the same in data set [22]. As to the kind of experiment: Inhibition of voltage-gated calcium channel Cav-mediated late-sustained current in Periplaneta americana (American cockroach) DUM neurons assessed as measured at holding potential -80 mV depolarized to +40 mV after 10 min by whole cell patch clamp assay in presence of CdCl2. In short, it runs like this:
as §2

For data set [23], the system named is Mus musculus. As to the kind of experiment: Neurotoxicity against Mus musculus C57BL/6 (mouse) assessed as convulsion at 500 pmol, icv. The format is toxicity, organism-based. To be noted: in vivo, icv_or_intrathecal. In short, it runs like this: as §1
Data set [24] deals with Voltage-dependent calcium channel alpha-1 subunit (Blattella germanica) (UniProt O18323). As to the kind of experiment: Inhibition of high voltage activated Cav channel in Periplaneta americana (American cockroach) DUM neurons assessed as effect on voltage-dependent activation at 330 nM measured at holding potential -90 mV depolarized to +70 mV with 10 mV increments after 10 min by whole cell patch clamp assay. In short, it runs like this: as §3

Sequence of Voltage-dependent calcium channel alpha-1 subunit (Blattella germanica) (O18323 as listed by the source): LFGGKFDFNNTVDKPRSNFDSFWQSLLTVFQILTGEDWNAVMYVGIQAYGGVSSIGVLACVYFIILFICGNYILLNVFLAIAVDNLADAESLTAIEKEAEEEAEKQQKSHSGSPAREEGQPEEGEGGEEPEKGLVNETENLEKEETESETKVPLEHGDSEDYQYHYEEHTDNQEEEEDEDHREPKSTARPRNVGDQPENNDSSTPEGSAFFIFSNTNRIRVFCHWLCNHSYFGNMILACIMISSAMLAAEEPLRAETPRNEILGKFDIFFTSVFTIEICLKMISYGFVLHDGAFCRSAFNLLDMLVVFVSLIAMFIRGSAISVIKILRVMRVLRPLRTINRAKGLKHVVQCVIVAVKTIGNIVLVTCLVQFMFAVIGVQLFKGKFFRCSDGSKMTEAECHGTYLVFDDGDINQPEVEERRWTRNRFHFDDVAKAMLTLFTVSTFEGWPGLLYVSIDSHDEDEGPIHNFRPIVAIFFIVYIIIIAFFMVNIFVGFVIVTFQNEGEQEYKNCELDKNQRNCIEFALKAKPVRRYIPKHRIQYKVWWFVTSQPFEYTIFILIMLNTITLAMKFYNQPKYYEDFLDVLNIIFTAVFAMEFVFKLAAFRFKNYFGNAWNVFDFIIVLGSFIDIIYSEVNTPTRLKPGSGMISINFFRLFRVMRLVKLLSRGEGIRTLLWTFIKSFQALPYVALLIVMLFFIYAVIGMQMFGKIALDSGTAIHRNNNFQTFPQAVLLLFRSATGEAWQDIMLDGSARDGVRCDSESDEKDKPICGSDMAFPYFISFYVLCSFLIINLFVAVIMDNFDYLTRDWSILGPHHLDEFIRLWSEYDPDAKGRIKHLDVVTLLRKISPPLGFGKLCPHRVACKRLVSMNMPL
Sequence of Voltage-gated sodium channel Nav1 alpha subunit (Periplaneta americana) (D0E0C1 as listed by the source): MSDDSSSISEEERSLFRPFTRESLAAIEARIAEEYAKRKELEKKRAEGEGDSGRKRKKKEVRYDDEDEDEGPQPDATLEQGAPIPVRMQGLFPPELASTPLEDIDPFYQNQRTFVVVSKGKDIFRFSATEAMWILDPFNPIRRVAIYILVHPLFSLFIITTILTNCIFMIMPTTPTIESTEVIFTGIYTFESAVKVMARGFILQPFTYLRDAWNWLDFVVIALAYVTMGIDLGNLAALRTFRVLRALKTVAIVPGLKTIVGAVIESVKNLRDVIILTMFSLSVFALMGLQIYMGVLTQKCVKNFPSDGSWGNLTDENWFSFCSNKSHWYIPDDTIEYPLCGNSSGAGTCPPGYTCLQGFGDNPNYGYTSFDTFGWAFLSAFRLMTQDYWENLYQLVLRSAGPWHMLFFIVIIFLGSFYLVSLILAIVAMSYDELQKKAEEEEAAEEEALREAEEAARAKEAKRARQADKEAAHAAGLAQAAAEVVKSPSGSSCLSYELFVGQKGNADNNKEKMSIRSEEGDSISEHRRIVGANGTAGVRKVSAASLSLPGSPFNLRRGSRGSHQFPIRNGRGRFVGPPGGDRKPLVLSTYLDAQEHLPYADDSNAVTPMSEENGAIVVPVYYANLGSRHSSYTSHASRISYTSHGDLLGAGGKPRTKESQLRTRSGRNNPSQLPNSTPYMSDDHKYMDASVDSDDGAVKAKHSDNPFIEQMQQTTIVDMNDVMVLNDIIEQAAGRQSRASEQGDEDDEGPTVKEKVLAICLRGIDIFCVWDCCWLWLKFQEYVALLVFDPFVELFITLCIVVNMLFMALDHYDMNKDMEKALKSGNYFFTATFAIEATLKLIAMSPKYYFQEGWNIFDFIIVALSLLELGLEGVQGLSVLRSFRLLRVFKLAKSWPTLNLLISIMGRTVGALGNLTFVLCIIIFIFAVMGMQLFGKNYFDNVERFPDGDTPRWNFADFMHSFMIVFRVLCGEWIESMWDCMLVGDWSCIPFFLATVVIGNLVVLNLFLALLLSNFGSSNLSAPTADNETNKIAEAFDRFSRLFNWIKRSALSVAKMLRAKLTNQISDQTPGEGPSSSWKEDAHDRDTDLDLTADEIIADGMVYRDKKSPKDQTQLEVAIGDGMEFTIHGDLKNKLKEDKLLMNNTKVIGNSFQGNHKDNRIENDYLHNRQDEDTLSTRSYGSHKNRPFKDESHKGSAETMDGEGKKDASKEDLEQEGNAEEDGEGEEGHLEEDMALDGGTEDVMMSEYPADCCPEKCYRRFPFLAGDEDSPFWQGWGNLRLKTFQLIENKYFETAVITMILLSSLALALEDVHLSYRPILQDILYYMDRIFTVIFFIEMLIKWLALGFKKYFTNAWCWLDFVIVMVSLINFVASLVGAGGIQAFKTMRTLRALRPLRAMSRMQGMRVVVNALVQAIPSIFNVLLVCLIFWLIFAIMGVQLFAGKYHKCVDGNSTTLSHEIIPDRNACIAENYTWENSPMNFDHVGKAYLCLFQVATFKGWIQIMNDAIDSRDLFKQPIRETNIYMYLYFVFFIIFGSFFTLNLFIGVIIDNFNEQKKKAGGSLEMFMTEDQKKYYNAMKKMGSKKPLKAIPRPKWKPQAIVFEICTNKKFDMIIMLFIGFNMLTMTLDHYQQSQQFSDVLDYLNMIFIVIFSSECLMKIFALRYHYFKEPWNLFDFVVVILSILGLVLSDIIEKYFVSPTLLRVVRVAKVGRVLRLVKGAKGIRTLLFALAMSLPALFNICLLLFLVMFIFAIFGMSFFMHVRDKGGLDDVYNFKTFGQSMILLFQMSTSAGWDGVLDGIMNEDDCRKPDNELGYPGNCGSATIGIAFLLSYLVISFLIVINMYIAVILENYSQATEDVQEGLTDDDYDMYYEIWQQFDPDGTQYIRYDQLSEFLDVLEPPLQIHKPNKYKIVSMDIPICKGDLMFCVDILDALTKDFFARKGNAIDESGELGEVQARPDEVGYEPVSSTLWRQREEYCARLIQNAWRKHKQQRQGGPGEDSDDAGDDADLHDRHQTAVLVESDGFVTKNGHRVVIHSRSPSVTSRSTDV

As for `CSCC[C@@H]1NC(=O)[C@H](CCCCN)NC(=O)[C@H](Cc2ccccc2)NC(=O)[C@H](CCC(N)=O)NC(=O)[C@@H](NC(=O)[C@@H](N)Cc2ccc(O)cc2)CSSC[C@@H]2NC(=O)[C@@H]3CSSC[C@@H](C(=O)N[C@@H](CCCCN)C(=O)N[C@@H](CC(C)C)C(=O)N[C@@H](CC(N)=O)C(=O)N[C@@H](CC(C)C)C(=O)O)NC(=O)[C@H](Cc4c[nH]c5ccccc45)NC(=O)[C@H](CC(C)C)NC(=O)[C@H](CCCNC(=N)N)NC(=O)[C@H](CSSC[C@H](NC(=O)[C@H]([C@@H](C)O)NC(=O)[C@H](Cc4c[nH]c5ccccc45)NC1=O)C(=O)N[C@@H](CC(=O)O)C(=O)N[C@@H](CO)C(=O)N[C@@H](CCC(=O)O)C(=O)N[C@@H](CCCNC(=N)N)C(=O)N[C@@H](CCCCN)C(=O)N3)NC(=O)[C@H](C(C)C)NC(=O)[C@H](CCSC)NC(=O)[C@H](CC(=O)O)NC(=O)[C@H](CCC(=O)O)NC2=O`, the Activity entry is given as “Non-toxic” in the data set on Mus musculus [1]; “Toxic” in the data set on Mus musculus [3]; “Non-toxic” in the data set with Mus musculus [6]; “Toxic” with Mus musculus [10]; “Toxic” in the data set on Mus musculus [12]; “Toxic” in the data set on Mus musculus [13]. In addition, the Activity entry in the data set on Mus musculus [14], in the data set with Mus musculus [18], in the data set on Mus musculus [20] and in the data set on Mus musculus [23] was “Toxic” in each case. Besides, the result in the data set on Gryllus bimaculatus [2] and with Gryllus bimaculatus [16] was Active. In addition, the inhibition result in [4], in data set [7], in data set [8], in data set [9], in [11] and in data set [15] was “inactive” each time. The inhibition entry in data set [19], in data set [21] and in [24] was “inactive” each time. Further, the inhibition entry in data set [5] is “Active”. For the same compound, the inhibition result in data set [17] and in data set [22] was “Dose-dependent effect” each time.
